Experimental data taken from publication PMC9508631 (Saudi Pharmaceutical Journal : SPJ, 2022).

How the values were obtained:
[1] = Stability of TAD in rat plasma under storage and processing conditions; format: in vitro ADME; conditions: for Processed sample stability, RE% / Processed sample stability, calculated conc. (Mean ± SD): autosampler, room temperature 24 h; for Freeze–thaw stability, RE% / Freeze–thaw stability, calculated conc. (Mean ± SD): three freeze–thaw cycles; for Long term stability, RE% / Long term stability, calculated conc. (Mean ± SD): −30 °C for 30 days
How it was run: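 Test compound spiked into blank rat plasma as QC samples at 0.5, 10 and 100 ng mL−1. Conditions: bench-top thaw at room temperature for 6 h (triplicates); −30 °C for 30 days; three freeze–thaw cycles (24 h at −30 °C, ambient thaw); processed samples held in the autosampler at room temperature for 24 h. Quantified by FPSE-UPLC-ESI-MS/MS, with peak areas compared against freshly prepared QCs; acceptance RE <15%.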

PDE5 = conditions: ref Bischoff, 2004; cited from earlier work
[2] = actual conc. 0.5 ng mL^-1, room temperature 6 h

Row | Processed sample stability, RE% ([1]; actual conc. 0.5 ng mL^-1) [%] | Processed sample stability, calculated conc. (Mean ± SD) ([1]; actual conc. 0.5 ng mL^-1) [ng/mL] | Benchtop stability, RE% [1, 2] [%] | Benchtop stability, calculated conc. (Mean ± SD) [1, 2] [ng/mL] | Freeze–thaw stability, RE% ([1]; actual conc. 0.5 ng mL^-1) [%] | Freeze–thaw stability, calculated conc. (Mean ± SD) ([1]; actual conc. 0.5 ng mL^-1) [ng/mL] | Long term stability, RE% ([1]; actual conc. 0.5 ng mL^-1) [%] | Long term stability, calculated conc. (Mean ± SD) ([1]; actual conc. 0.5 ng mL^-1) [ng/mL] | Processed sample stability, RE% ([1]; actual conc. 10 ng mL^-1) [%] | Processed sample stability, calculated conc. (Mean ± SD) ([1]; actual conc. 10 ng mL^-1) [ng/mL] | Benchtop stability, calculated conc. (Mean ± SD) ([1]; actual conc. 10 ng mL^-1, room temperature 6 h) [ng/mL] | Freeze–thaw stability, calculated conc. (Mean ± SD) ([1]; actual conc. 10 ng mL^-1) [ng/mL] | Long term stability, RE% ([1]; actual conc. 10 ng mL^-1) [%] | Long term stability, calculated conc. (Mean ± SD) ([1]; actual conc. 10 ng mL^-1) [ng/mL] | Processed sample stability, calculated conc. (Mean ± SD) ([1]; actual conc. 100 ng mL^-1) [ng/mL] | Benchtop stability, calculated conc. (Mean ± SD) ([1]; actual conc. 100 ng mL^-1, room temperature 6 h) [ng/mL] | Freeze–thaw stability, RE% ([1]; actual conc. 100 ng mL^-1) [%] | Freeze–thaw stability, calculated conc. (Mean ± SD) ([1]; actual conc. 100 ng mL^-1) [ng/mL] | Stability in rat plasma under the storage and processing situations ([1]; all four stability tests, RE% and RSD% within 15%) | SMILES | Selectivity for PDE5 (PDE5) [times]
1 | −2.0 | 0.490 ± 0.011 | −1.60 | 0.492 ± 0.012 | −3.8 | 0.481 ± 0.022 | −2.60 | 0.487 ± 0.018 | 0.50 | 10.05 ± 0.195 | 9.98 ± 0.251 | 9.85 ± 0.263 | 1.10 | 10.11 ± 0.219 | 99.48 ± 1.824 | 99.90 ± 1.850 | 0.22 | 100.22 ± 2.054 | stable | CN1CC(=O)N2[C@H](c3ccc4c(c3)OCO4)c3[nH]c4ccccc4c3C[C@@H]2C1=O [TAD, Tadalafil] | 1000
2 | – | – | – | – | – | – | – | – | – | – | – | – | – | – | – | – | – | – | – | CCCc1nn(C)c2c(=O)[nH]c(-c3cc(S(=O)(=O)N4CCN(C)CC4)ccc3OCC)nc12 [SLD, sildenafil] | 41
